# According to ChEMBL document CHEMBL1671679, “Lack of pharmacokinetic interaction between amdoxovir and reduced- and standard-dose zidovudine in HIV-1-infected individuals” (Antimicrob Agents Chemother, 2010):
# What was measured:
# [1] = Half life in HIV-1 infected patient at 500 mg, po bid on day 1 by LC-MS/MS analysis; assay type: ADME, organism-based; details: human, in vivo
# In short: (§1)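 Untreated Hispanic HIV-1-infected adults (viral load ≥5,000 copies/ml, CD4 ≥200 cells/mm3). Blood was drawn into DCF-containing EDTA tubes on day 1 (0–12 h) and on day 10 (0–48 h post last dose), then stored at −80°C. Plasma was methanol-extracted with an internal standard and run by LC-MS/MS (2–3,000 ng/ml AMDX/DXG; 2–5,000 ng/ml ZDV). Noncompartmental analysis assumed extravascular input; τ = 12 h; geometric means reported; accumulation was taken as AUCτ day 10/day 1.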
# [2] = Cmax in HIV-1 infected patient at 500 mg, po bid on day 10 coadministered with 300 mg, po bid zidovudine by LC-MS/MS analysis; assay type: ADME, organism-based; set-up: dose 500 mg, route oral; details: human, in vivo; in short: as §1
# [3] = Half life in HIV-1 infected patient at 500 mg, po bid on day 10 coadministered with 300 mg, po bid zidovudine by LC-MS/MS analysis; assay type: ADME, organism-based; details: human, in vivo; in short: as §1
# [4] = AUC (0 to 12 hrs) in HIV-1 infected patient at 500 mg, po bid on day 10 by LC-MS/MS analysis; assay type: ADME, organism-based; set-up: dose 500 mg, time < 12 hr, route oral; details: human, plasma; in short: as §1
# [5] = Half life in HIV-1 infected patient at 500 mg, po bid on day 10 by LC-MS/MS analysis; assay type: ADME, organism-based; details: human, in vivo; in short: as §1
# [6] = Tmax in HIV-1 infected patient at 500 mg, po bid on day 10 by LC-MS/MS analysis; assay type: ADME, organism-based; details: human, in vivo
# In short: (§2)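 Treatment-naive Hispanic HIV-1-infected adults (≥5,000 RNA copies/ml, CD4 ≥200 cells/mm3). Blood drawn after first dose on day 1 (0–12 h) and after last dose on day 10 (0–48 h) into DCF-containing EDTA tubes to block ex vivo deamination, centrifuged, plasma stored −80°C. Methanol extraction with internal standard, LC-MS/MS (linear 2–3,000 ng ml−1 for AMDX and DXG). Noncompartmental analysis assuming extravascular input; geometric means reported.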
# [7] = AUC (0 to 12 hrs) in HIV-1 infected patient at 500 mg, po bid on day 10 coadministered with 200 mg, po bid zidovudine by LC-MS/MS analysis; assay type: ADME, organism-based; set-up: dose 500 mg, time < 12 hr, route oral; details: human, plasma; in short: as §1
# [8] = Tmax in HIV-1 infected patient at 500 mg, po bid on day 1 by LC-MS/MS analysis; assay type: ADME, organism-based; details: human, in vivo; in short: as §2
# [9] = AUC (0 to 12 hrs) in HIV-1 infected patient at 500 mg, po bid on day 10 coadministered with 300 mg, po bid zidovudine by LC-MS/MS analysis; assay type: ADME, organism-based; set-up: dose 500 mg, time < 12 hr, route oral; details: human, plasma; in short: as §1
# [10] = Half life in HIV-1 infected patient at 500 mg, po bid on day 10 coadministered with 200 mg, po bid zidovudine by LC-MS/MS analysis; assay type: ADME, organism-based; details: human, in vivo; in short: as §1
# [11] = Apparent oral clearance in HIV-1 infected patient at 500 mg, po bid on day 10 coadministered with 300 mg, po bid zidovudine by LC-MS/MS analysis; assay type: ADME, organism-based; details: human, in vivo; in short: as §1
# [12] = Apparent oral clearance in HIV-1 infected patient at 500 mg, po bid on day 10 coadministered with 200 mg, po bid zidovudine by LC-MS/MS analysis; assay type: ADME, organism-based; details: human, in vivo; in short: as §1
# Homo sapiens [13] = assay: Ratio of AUC (0 to 12 hrs) in HIV-1 infected patient at 500 mg, po bid on day 10 to AUC (0 to 12 hrs) in HIV-1 infected patient at 500 mg, po bid on day 1; assay type: ADME, organism-based; details: in vivo; in short: as §1
# Homo sapiens [14] = assay: Ratio of AUC (0 to 12 hrs) in HIV-1 infected patient at 500 mg, po bid on day 10 coadministered with 200 mg, po bid zidovudine to AUC (0 to 12 hrs) in HIV-1 infected patient at 500 mg, po bid on day 1 coadministered with 200 mg, po bid zidovudine; assay type: ADME, organism-based; details: in vivo; in short: as §1
# Homo sapiens [15] = assay: Ratio of AUC (0 to 12 hrs) in HIV-1 infected patient at 500 mg, po bid on day 10 coadministered with 300 mg, po bid zidovudine to AUC (0 to 12 hrs) in HIV-1 infected patient at 500 mg, po bid on day 1 coadministered with 300 mg, po bid zidovudine; assay type: ADME, organism-based; details: in vivo; in short: as §1
# [16] = Tmax in HIV-1 infected patient at 500 mg, po bid on day 10 coadministered with 200 mg, po bid zidovudine by LC-MS/MS analysis; assay type: ADME, organism-based; details: human, in vivo; in short: as §2
# [17] = Cmax in HIV-1 infected patient at 500 mg, po bid on day 10 coadministered with 200 mg, po bid zidovudine by LC-MS/MS analysis; assay type: ADME, organism-based; set-up: dose 500 mg, route oral; details: human, in vivo; in short: as §1
# [18] = Cmax in HIV-1 infected patient at 500 mg, po bid on day 10 by LC-MS/MS analysis; assay type: ADME, organism-based; set-up: dose 500 mg, route oral; details: human, in vivo; in short: as §1
# [19] = Tmax in HIV-1 infected patient at 500 mg, po bid on day 10 coadministered with 300 mg, po bid zidovudine by LC-MS/MS analysis; assay type: ADME, organism-based; details: human, in vivo; in short: as §2
# [20] = Apparent oral clearance in HIV-1 infected patient at 500 mg, po bid on day 10 by LC-MS/MS analysis; assay type: ADME, organism-based; details: human, in vivo; in short: as §1
# Homo sapiens [21] = assay: Tmax in HIV-1 infected patient assessed as beta-D-dioxolane guanosine level at 500 mg, po bid on day 1 by LC-MS/MS analysis; assay type: ADME, organism-based; details: in vivo; in short: as §1
# [22] = Cmax in HIV-1 infected patient at 500 mg, po bid on day 1 by LC-MS/MS analysis; assay type: ADME, organism-based; set-up: dose 500 mg, route oral; details: human, in vivo; in short: as §1
# [23] = Drug level in HIV-1 infected patient urine assessed as zidovudine-5-O-glucoronide level at 300 mg, po bid on day 10 coadministered with 500 mg, po bid amdoxovir by LC-MS/MS analysis; assay type: ADME, organism-based; details: human, in vivo
# In short: (§3)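 At steady state (day 10), urine collected over one 12-h dose interval was analyzed by LC-MS/MS for AMDX, DXG, ZDV and ZDV-5′-O-glucuronide. Samples were diluted 100-fold, and the assay was linear from 1 to 500 μg/ml. Results are expressed as percentage of the dose recovered as each analyte (geometric means). Subjects were untreated HIV-1-infected adults.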
# [24] = Half life in HIV-1 infected patient at 300 mg, po bid on day 10 coadministered with 500 mg, po bid amdoxovir by LC-MS/MS analysis; assay type: ADME, organism-based; details: human, in vivo; in short: as §1
# [25] = Drug level in HIV-1 infected patient urine at 300 mg, po bid on day 10 coadministered with 500 mg, po bid amdoxovir by LC-MS/MS analysis; assay type: ADME, organism-based; details: human, read-out: Drug uptake; in short: as §3
# [26] = Drug level in HIV-1 infected patient urine on day 10 by LC-MS/MS analysis; assay type: ADME; details: human, read-out: Drug uptake; in short: as §3
# [27] = Tmax in HIV-1 infected patient on day 10 by LC-MS/MS analysis; assay type: ADME, organism-based; details: human, in vivo
# In short: (§4)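 Untreated Hispanic HIV-infected adults (VL ≥5,000 copies/ml, CD4 ≥200 cells/mm3) dosed orally b.i.d. for 10 days. Methanol extraction with internal standard, then LC-MS/MS for ZDV. Noncompartmental steady-state Tmax reported as geometric mean.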
# [28] = Apparent oral clearance in HIV-1 infected patient at 300 mg, po bid on day 10 coadministered with 500 mg, po bid amdoxovir by LC-MS/MS analysis; assay type: ADME, organism-based; details: human, in vivo; in short: as §1
# [29] = Half life in HIV-1 infected patient on day 10 by LC-MS/MS analysis; assay type: ADME, organism-based; details: human, in vivo; in short: as §1
# [30] = Tmax in HIV-1 infected patient at 200 mg, po bid on day 10 coadministered with 500 mg, po bid amdoxovir by LC-MS/MS analysis; assay type: ADME, organism-based; details: human, in vivo; in short: as §4
# [31] = Apparent oral clearance in HIV-1 infected patient at 200 mg, po bid on day 10 coadministered with 500 mg, po bid amdoxovir by LC-MS/MS analysis; assay type: ADME, organism-based; details: human, in vivo; in short: as §1
# [32] = Drug level in HIV-1 infected patient urine at 200 mg, po bid on day 10 coadministered with 500 mg, po bid amdoxovir by LC-MS/MS analysis; assay type: ADME, organism-based; details: human, read-out: Drug uptake; in short: as §3
# Homo sapiens [33] = assay: Ratio of AUC (0 to 12 hrs) in HIV-1 infected patient at 300 mg, po bid on day 10 coadministered with 500 mg, po bid amdoxovir to AUC (0 to 12 hrs) in HIV-1 infected patient at 300 mg, po bid on day 1 coadministered with 500 mg, po bid amdoxovir; assay type: ADME, organism-based; details: in vivo
# In short: (§5)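 Untreated Hispanic HIV-infected adults (VL ≥5,000 copies/ml, CD4 ≥200 cells/mm3) dosed orally b.i.d. Plasma sampled 0–12 h after first dose (day 1) and 0–48 h after last dose (day 10) into DCF-containing EDTA tubes, stored −80°C. ZDV measured by validated LC-MS/MS (linear 2–5,000 ng/ml). Noncompartmental analysis assuming extravascular input. Accumulation taken as AUCτ (τ = 12 h) day 10 / AUCτ day 1, as geometric means.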
# [34] = Drug level in HIV-1 infected patient urine on day 10 assessed as zidovudine-5-O-glucoronide level by LC-MS/MS analysis; assay type: ADME; details: human, in vivo; in short: as §3
# Homo sapiens [35] = assay: Ratio of AUC (0 to 12 hrs) in HIV-1 infected patient at 200 mg, po bid on day 10 coadministered with 500 mg, po bid amdoxovir to AUC (0 to 12 hrs) in HIV-1 infected patient at 200 mg, po bid on day 1 coadministered with 500 mg, po bid amdoxovir; assay type: ADME, organism-based; details: in vivo; in short: as §5
# [36] = Drug level in HIV-1 infected patient urine assessed as zidovudine-5-O-glucoronide level at 200 mg, po bid on day 10 coadministered with 500 mg, po bid amdoxovir by LC-MS/MS analysis; assay type: ADME, organism-based; details: human, in vivo; in short: as §3
# [37] = Tmax in HIV-1 infected patient at 300 mg, po bid on day 10 coadministered with 500 mg, po bid amdoxovir by LC-MS/MS analysis; assay type: ADME, organism-based; details: human, in vivo; in short: as §4
# Homo sapiens [38] = organism: Homo sapiens; assay: Ratio of AUC (0 to 12 hrs) in HIV-1 infected patient on day 10 to AUC ( 0 to 12 hrs) in HIV-1 infected patient on day 1; assay type: ADME, organism-based; details: in vivo; in short: as §5
# [39] = Apparent oral clearance in HIV-1 infected patient on day 10 by LC-MS/MS analysis; assay type: ADME, organism-based; details: human, in vivo; in short: as §1
# [40] = Half life in HIV-1 infected patient at 200 mg, po bid on day 10 coadministered with 500 mg, po bid amdoxovir by LC-MS/MS analysis; assay type: ADME, organism-based; details: human, in vivo; in short: as §1
smiles,measurement,setting,value
Nc1nc(N)c2ncn([C@H]3CO[C@@H](CO)O3)c2n1 [AMDOXOVIR],half-life,[1],1.3 h
same,Cmax,[2],714 ng/mL
same,half-life,[3],1.1 h
same,AUC at 12 h,[4],1330 ng·h/mL
same,half-life,[5],1.4 h
same,Tmax,[6],2 h
same,AUC at 12 h,[7],1730 ng·h/mL
same,Tmax,[8],1 h
same,AUC at 12 h,[9],2090 ng·h/mL
same,half-life,[10],1.7 h
same,CL/F,[11],63.5 mL/min/kg
same,CL/F,[12],74.7 mL/min/kg
same,Ratio AUC,Homo sapiens [13],0.95
same,Ratio AUC,Homo sapiens [14],0.99
same,Ratio AUC,Homo sapiens [15],0.67
same,Tmax,[16],2.5 h
same,Cmax,[17],649 ng/mL
same,Cmax,[18],499 ng/mL
same,Tmax,[19],2.5 h
same,CL/F,[20],91.5 mL/min/kg
same,Tmax,Homo sapiens [21],1 h
same,Cmax,[22],514 ng/mL
Cc1cn([C@H]2C[C@H](N=[N+]=[N-])[C@@H](CO)O2)c(=O)[nH]c1=O [ZIDOVUDINE],Drug uptake,[23],62.89%
same,half-life,[24],2.4 h
same,dose excreted,[25],6.74%
same,dose excreted,[26],6.24%
same,Tmax,[27],0.5 h
same,CL/F,[28],30 mL/min/kg
same,half-life,[29],2.2 h
same,Tmax,[30],0.5 h
same,CL/F,[31],39 mL/min/kg
same,dose excreted,[32],5.88%
same,Ratio AUC,Homo sapiens [33],0.86
same,Drug uptake,[34],61.15%
same,Ratio AUC,Homo sapiens [35],1.04
same,Drug uptake,[36],61.87%
same,Tmax,[37],0.5 h
same,Ratio AUC,Homo sapiens [38],1.21
same,CL/F,[39],23.2 mL/min/kg
same,half-life,[40],2.5 h
